Source: ChEMBL document CHEMBL1136228 (Bioorg Med Chem Lett, 2003)

Experiments:
[1] = biological target: T1, Peroxisome proliferator-activated receptor alpha (Homo sapiens, UniProt Q07869)
T1 sequence (Q07869 whole entry): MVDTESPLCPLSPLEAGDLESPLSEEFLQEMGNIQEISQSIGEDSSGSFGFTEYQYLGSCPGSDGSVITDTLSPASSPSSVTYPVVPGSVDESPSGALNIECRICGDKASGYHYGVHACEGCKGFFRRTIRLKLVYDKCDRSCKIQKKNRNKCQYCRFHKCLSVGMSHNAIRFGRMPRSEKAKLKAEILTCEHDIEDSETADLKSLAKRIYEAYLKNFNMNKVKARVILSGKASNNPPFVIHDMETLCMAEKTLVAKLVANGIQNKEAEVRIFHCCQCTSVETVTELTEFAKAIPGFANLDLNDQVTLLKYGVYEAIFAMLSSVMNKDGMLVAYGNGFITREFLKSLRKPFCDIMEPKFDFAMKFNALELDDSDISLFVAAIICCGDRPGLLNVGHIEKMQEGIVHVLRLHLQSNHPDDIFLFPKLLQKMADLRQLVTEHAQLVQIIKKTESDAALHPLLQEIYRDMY

[2] = biological target: T1, Peroxisome proliferator-activated receptor alpha; remark: listed apart in the source
[3] = biological target: T2, Peroxisome proliferator-activated receptor gamma (Homo sapiens, UniProt P37231)
T2 sequence (P37231 whole entry): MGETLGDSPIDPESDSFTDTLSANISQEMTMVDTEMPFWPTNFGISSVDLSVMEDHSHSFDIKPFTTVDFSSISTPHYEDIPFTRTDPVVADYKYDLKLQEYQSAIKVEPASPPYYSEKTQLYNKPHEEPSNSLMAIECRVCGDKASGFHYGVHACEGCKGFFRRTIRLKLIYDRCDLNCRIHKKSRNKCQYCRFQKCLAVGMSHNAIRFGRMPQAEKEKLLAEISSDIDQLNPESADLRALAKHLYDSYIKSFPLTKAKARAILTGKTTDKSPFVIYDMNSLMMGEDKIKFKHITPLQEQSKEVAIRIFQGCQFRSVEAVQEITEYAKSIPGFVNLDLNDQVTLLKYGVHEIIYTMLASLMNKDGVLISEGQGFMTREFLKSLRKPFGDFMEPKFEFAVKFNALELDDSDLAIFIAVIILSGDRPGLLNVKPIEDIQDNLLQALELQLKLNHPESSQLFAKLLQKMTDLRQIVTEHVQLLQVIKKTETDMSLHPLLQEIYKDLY

[4] = biological target: T2, Peroxisome proliferator-activated receptor gamma; remark: listed apart in the source
Mus musculus [5] = test: Fasting plasma glucose level after 10 mg/kg peroral administration in db/db Mouse; format: functional; conditions: route oral
Outline: (§1)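 db/db (lepr db-3J/lepr db-3J) mice dosed orally once daily for 11 days; fasting plasma glucose measured at day 11. Correction is expressed as mean glucose lowering, as a percentage of the difference between vehicle-treated db/db and lean control mice.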

Mus musculus [6] = test: Fasting plasma glucose levels after 30 mg/kg peroral administration in db/db Mouse; format: functional; conditions: route oral
Outline: as §1

[7] = biological target: T2, Peroxisome proliferator-activated receptor gamma; test: Binding affinity towards peroxisome proliferator activated receptor gamma (PPAR gamma): Weakly active
[8] = biological target: T2, Peroxisome proliferator-activated receptor gamma; test: Binding affinity towards peroxisome proliferator activated receptor gamma (PPAR gamma); weakly active
[9] = biological target: T1, Peroxisome proliferator-activated receptor alpha; test: Binding affinity towards peroxisome proliferator activated receptor alpha (PPAR alpha); weakly active
Rattus norvegicus [10] = test: Total Cholesterol change in Sprague-Dawley rat after 30 mg/kg peroral administration; conditions: route oral
Rattus norvegicus [11] = test: Heart weight of Sprague-Dawley rat after 30 mg/kg peroral administration; conditions: route oral
Mus musculus [12] = test: Fasting plasma glucose levels after 1 mg/kg peroral administration in db/db Mouse; format: functional; conditions: route oral
Outline: as §1

Rattus norvegicus [13] = test: Triglyceride change in Sprague-Dawley rat after 30 mg/kg peroral administration; conditions: route oral
Mus musculus [14] = test: Fasting plasma glucose levels after 3 mg/kg peroral administration in db/db Mouse; format: functional; conditions: route oral
Outline: as §1

Rattus norvegicus [15] = test: Brown adipose tissue weight in Sprague-Dawley rat after 30 mg/kg peroral administration; conditions: route oral
Rattus norvegicus [16] = test: Body weight of Sprague-Dawley rat after 30 mg/kg peroral administration; conditions: route oral
Rattus norvegicus [17] = test: Body weight of Sprague-Dawley rat after 10 mg/kg peroral administration; conditions: route oral
Rattus norvegicus [18] = test: Heart weight of Sprague-Dawley rat after 10 mg/kg peroral administration; conditions: route oral
Rattus norvegicus [19] = test: Triglyceride change in Sprague-Dawley rat after 10 mg/kg peroral administration; conditions: route oral
Rattus norvegicus [20] = test: Total Cholesterol change in Sprague-Dawley rat after 10 mg/kg peroral administration; conditions: route oral
Rattus norvegicus [21] = test: Brown adipose tissue weight in Sprague-Dawley rat after 10 mg/kg peroral administration; conditions: route oral
Mus musculus [22] = test: Fasting plasma glucose levels after 5 mg/kg peroral administration in db/db Mouse; format: functional; conditions: route oral
Outline: as §1

Mus musculus [23] = test: Fasting plasma glucose levels after 15 mg/kg peroral administration in db/db Mouse; format: functional; conditions: route oral
Outline: as §1

SMILES	Ki [1] [nM]	EC50 [2] [nM]	Ki [3] [nM]	EC50 [4] [nM]	FPG correction (Mus musculus [5]) [%]	Change (Rattus norvegicus [10]) [%]	Heart weight (Rattus norvegicus [11]) [g]	Change (Rattus norvegicus [13]) [%]	BAT weight (Rattus norvegicus [15]) [g]	Body weight (Rattus norvegicus [16]) [g]	further results
CCCc1c(O)c(C(=O)CC)cc(Cl)c1OC(C(=O)O)c1ccccc1 (centres undefined)	293	804	985	3760							
CCCc1cc2c(C(F)(F)F)noc2c(CCC)c1O[C@H](C(=O)O)c1ccccc1	12		618	194	50						
COC(=O)c1cc(C)c(OC(C(=O)O)c2ccccc2)c(C)c1 (centres undefined)	225		> 10000								
CCCc1c(OC(C(=O)O)c2ccccc2)ccc2c(C(F)(F)F)noc12 (centres undefined)	98	836		4600							FPG correction (Mus musculus [6]): -5%; Ki [7]: Partially active
CCCc1cc2c(C(F)(F)F)noc2c(CCC)c1O[C@@H](C(=O)O)c1ccccc1				3150							Ki [8]: Partially active; Ki [9]: Partially active
CCCc1cc2c(C(F)(F)F)noc2c(CCC)c1OC(C(=O)O)c1ccc(C(F)(F)F)cc1 (centres undefined)	18	23	104	79	83	-32	1.14	-41	0.27	318	FPG correction (Mus musculus [12]): 21%; FPG correction (Mus musculus [14]): 41%
CCCc1cc(C(=O)CC)c(O)c(CCC)c1OC(C(=O)O)c1ccccc1 (centres undefined)	81	37		1090	42	-7	1.06	-8	0.34	294	Body weight (Rattus norvegicus [17]): 290 g; FPG correction (Mus musculus [6]): 55%; Heart weight (Rattus norvegicus [18]): 1.11 g; Ki [7]: Partially active; Change (Rattus norvegicus [19]): -64%; Change (Rattus norvegicus [20]): -36%; BAT weight (Rattus norvegicus [21]): 0.29 g
CCCc1cc2c(C(F)(F)F)noc2c(CCC)c1OC(C(=O)O)c1ccc(CCc2ccccn2)cc1 (centres undefined)	65	28	197	110	75						
CCCc1cc(C(=O)OC)cc(CCC)c1OC(C(=O)O)c1ccccc1 (centres undefined)	63		1100								
CCCc1c(OC(C(=O)O)c2ccccc2)c(Cl)cc2c(CC)noc12 (centres undefined)	38	162		1120		-9	1.22	-11	0.34	312	FPG correction (Mus musculus [22]): 10%; Ki [8]: Partially active; FPG correction (Mus musculus [23]): 47%
